Experimental data pooled from the literature.
Each line is one published result; the experiments were not run side by side.
LATS2: Serine/threonine-protein kinase LATS2 (LATS2, Homo sapiens, UniProt Q9NRM7)
SLC6A6: Sodium- and chloride-dependent taurine transporter (SLC6A6, Homo sapiens, UniProt P31641)
CD36: Platelet glycoprotein 4 (CD36, Homo sapiens, UniProt P16671)
AKR1B1: Aldo-keto reductase family 1 member B1 (AKR1B1, Homo sapiens, UniProt P15121)
TRPM8: Transient receptor potential cation channel subfamily M member 8 (TRPM8, Homo sapiens, UniProt Q7Z2W7)

Cc1ccc(C(=O)Nc2ccc(S(=O)(=O)O)c3cc(S(=O)(=O)O)cc(S(=O)(=O)O)c23)cc1NC(=O)c1cccc(NC(=O)Nc2cccc(C(=O)Nc3cc(C(=O)Nc4ccc(S(=O)(=O)O)c5cc(S(=O)(=O)O)cc(S(=O)(=O)O)c45)ccc3C)c2)c1  Kd (Electrogenic aspartate/glutamate antiporter SLC25A13, mitochondrial (SLC25A13, Homo sapiens, UniProt Q9UJS0); binding, ITC; pH 6.5): 7.57 µM
CCCCC(=O)Nc1ccc(-c2ccc3ncn(CCC)c(=O)c3c2)cn1  Kd (Phosphatidylinositol 5-phosphate 4-kinase type-2 gamma (PIP4K2C, Homo sapiens, UniProt Q8TBX8); binding, competition with immobilised ligand): 0.00655 µM
Cc1cc(-c2ccnc3[nH]cc(F)c23)cc(F)c1[C@@]1(O)[C@H](C)CN(C2CCS(=O)(=O)CC2)C[C@@H]1C  Kd (LATS2; binding, TR-FRET): 0.0017 µM
NCCCC(=O)O  Kd (SLC6A6; binding, MST): 26 µM
Cc1ncsc1-c1ccc(CNC(=O)[C@@H]2C[C@@H](O)CN2C(=O)[C@@H](NC(=O)COCCOCCOCCNC(=O)C[C@@H]2N=C(c3ccc(Cl)cc3)c3c(sc(C)c3C)-n3c(C)nnc32)C(C)(C)C)cc1  Kd (CD36; binding, SPR): 9.6 µM
COc1cc(/C=N/NC(=S)N/N=C/c2ccccc2)ccc1Oc1ccnc2cc(Cl)ccc12  IC50 (AKR1B1; enzyme activity, inhibitor, absorbance): 17.2 µM
OC1(c2ccc(-c3ccnc4[nH]cc(F)c34)cc2)CCNCC1  IC50 (LATS2; enzyme activity, inhibitor, radiometric): 0.0057 µM
CCCCCCCCCP(=O)(C(C)C)C(C)C  EC50 (TRPM8; ion current, agonist, patch clamp): 24.8 µM
Cc1cc(-c2ccnc3[nH]cc(F)c23)cc(F)c1[C@@]1(O)[C@H](C)CN(C(=O)CN)C[C@@H]1C  Kd (LATS2; binding, TR-FRET): 0.00049 µM
N=C(N)NCC(=O)O  Kd (SLC6A6; binding, MST): 35.8 µM
O=C(c1ccccc1)c1ccc(OCCCn2cnc3ccccc3c2=O)cc1  Kd (CD36; binding, MST): 10 µM
COc1cc(/C=N/NC(=S)NN=Cc2ccc([N+](=O)[O-])o2)ccc1Oc1ccnc2cc(Cl)ccc12  Ki (AKR1B1; enzyme activity, inhibitor): 4.65 µM
CNC(=O)C(C)(C(C)C)C(C)C  EC50 (TRPM8; calcium signal, agonist): 56.5 µM
COc1cc(/C=N/NC(=S)N/N=C\c2ccc(CCl)cc2)ccc1Oc1ccnc2cc(Cl)ccc12  IC50 (AKR1B1; enzyme activity, inhibitor, absorbance): 20.4 µM
CCOc1cccc(C2CC(=O)Nc3c2c(C)nn3-c2ccc3nncn3n2)c1 (centres unmarked)  Kd (DNA damage-binding protein 1 (DDB1, Homo sapiens, UniProt Q16531); binding, SPR): 10 µM
COc1cc(/C=N/NC(=S)N/N=C\c2ccc(Cl)c(Cl)c2)ccc1Oc1ccnc2cc(Cl)ccc12  IC50 (AKR1B1; enzyme activity, inhibitor, absorbance): 13.4 µM
CCCCCCCCCCCCCCCC(=O)O  Kd (CD36; binding, SPR): 247 µM
